From ChEMBL document CHEMBL5712885, “A chromatin activity-based chemoproteomic approach reveals a transcriptional repressome for gene-specific silencing” (Nat Commun, 2014)
Activity calls are given as the source filed them. No cut-off for these calls is given here. Where a SMILES comes first, the peptide text is derived from it. The star is where a group is joined. Cbz = O=C(OCc1ccccc1)*

Legend:
[1] = molecular target: T1, Histone-lysine N-methyltransferase EHMT2 (Mus musculus) (UniProt Q9Z148); conditions: C57BL/6, BMDM, dose 250.0 nM, time 16.0 hrs
T1 sequence (whole entry): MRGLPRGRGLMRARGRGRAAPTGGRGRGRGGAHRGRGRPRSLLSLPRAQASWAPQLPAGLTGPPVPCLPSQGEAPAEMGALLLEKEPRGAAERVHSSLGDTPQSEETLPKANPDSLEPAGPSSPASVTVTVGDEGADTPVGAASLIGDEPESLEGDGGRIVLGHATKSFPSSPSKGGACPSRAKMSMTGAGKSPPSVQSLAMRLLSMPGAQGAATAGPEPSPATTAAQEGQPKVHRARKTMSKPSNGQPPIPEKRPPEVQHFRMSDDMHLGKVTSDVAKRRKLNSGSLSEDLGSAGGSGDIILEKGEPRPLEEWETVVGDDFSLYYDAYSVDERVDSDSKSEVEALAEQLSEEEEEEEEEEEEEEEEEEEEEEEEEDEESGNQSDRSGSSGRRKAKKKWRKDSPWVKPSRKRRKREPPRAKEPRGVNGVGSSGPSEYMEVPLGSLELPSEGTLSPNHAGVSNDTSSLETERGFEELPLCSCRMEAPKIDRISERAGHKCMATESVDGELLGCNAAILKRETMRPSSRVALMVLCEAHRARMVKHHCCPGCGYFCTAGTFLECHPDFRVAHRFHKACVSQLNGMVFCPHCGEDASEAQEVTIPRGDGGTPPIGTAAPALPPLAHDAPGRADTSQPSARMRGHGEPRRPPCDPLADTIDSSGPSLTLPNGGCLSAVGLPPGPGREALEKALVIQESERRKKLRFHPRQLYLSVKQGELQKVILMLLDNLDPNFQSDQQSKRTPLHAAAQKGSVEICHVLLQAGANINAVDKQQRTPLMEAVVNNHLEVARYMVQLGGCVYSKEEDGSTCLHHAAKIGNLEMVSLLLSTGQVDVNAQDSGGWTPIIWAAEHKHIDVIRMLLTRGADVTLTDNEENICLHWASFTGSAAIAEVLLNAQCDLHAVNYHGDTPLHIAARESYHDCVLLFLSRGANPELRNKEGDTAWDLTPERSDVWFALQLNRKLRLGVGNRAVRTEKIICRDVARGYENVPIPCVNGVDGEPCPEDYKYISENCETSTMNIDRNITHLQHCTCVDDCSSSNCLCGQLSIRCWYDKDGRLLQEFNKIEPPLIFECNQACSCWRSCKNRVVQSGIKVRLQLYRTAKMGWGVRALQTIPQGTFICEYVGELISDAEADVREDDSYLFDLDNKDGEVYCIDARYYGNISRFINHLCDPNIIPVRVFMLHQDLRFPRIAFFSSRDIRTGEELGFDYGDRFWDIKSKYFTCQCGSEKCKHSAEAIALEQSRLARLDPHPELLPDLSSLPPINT

[2] = molecular target: T1, Histone-lysine N-methyltransferase EHMT2 (Mus musculus); conditions: C57BL/6, RAW264.7, dose 250.0 nM, time 16.0 hrs
[3] = molecular target: T1, Histone-lysine N-methyltransferase EHMT2 (Mus musculus); conditions: C57BL/6, BMDM, dose 250.0 nM, time 16.0 hrs; remark: listed apart in the source
[4] = molecular target: T1, Histone-lysine N-methyltransferase EHMT2 (Mus musculus); conditions: C57BL/6, BMDM, dose 250.0 nM, time 16.0 hrs; remark: listed apart in the source
[5] = molecular target: T1, Histone-lysine N-methyltransferase EHMT2 (Mus musculus); conditions: C57BL/6, RAW264.7, dose 250.0 nM, time 16.0 hrs; remark: listed apart in the source
[6] = molecular target: T1, Histone-lysine N-methyltransferase EHMT2 (Mus musculus); conditions: C57BL/6, BMDM, dose 250.0 nM, time 16.0 hrs; remark: listed apart in the source
[7] = test system: RAW264.7; assay: Cytotoxicity against mouse RAW264.7 cells assessed as reduction in cell survival at 1 uM after 9 days Giemsa staining based assay; type: toxicity; conditions: raw264.7, 216 h, time 9 day
Procedure, shortened: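 Raw264.7 cells plated at 50, 100 and 200 viable cells in duplicate wells, primed 48 h with 100 ng ml⁻¹ LPS, then given fresh media containing 1 μM inhibitor. Grown 9 days, then fixed in methanol-acetic acid (3:1) and stained 30 min with 10% Giemsa. Colonies over 20 cells counted. Survival expressed as percent of colonies on plates without LPS or inhibitor.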

[8] = test system: RAW264.7; assay: Upregulation of C-Myc protein expression in LPS tolerant mouse RAW264.7 cells with G9a knock down at 10 uM upto 4 hrs in presence of LPS by immunoblot analysis; type: functional, cell-based
[9] = test system: RAW264.7; assay: Upregulation of C-Myc protein expression in LPS tolerant mouse RAW264.7 cells in presence of G9a/LPS at 10 uM upto 4 hrs by immunoblot analysis; type: functional, cell-based
[10] = test system: RAW264.7; assay: Upregulation of C-Myc protein expression in LPS tolerant mouse RAW264.7 cells at 10 uM upto 4 hrs in presence of LPS by immunoblot analysis; type: functional, cell-based
[11] = test system: RAW264.7; assay: Down regulation of c-Myc protein expression in LPS tolerant mouse RAW264.7 cells with G9a knockdown at 1 ug/ml upto 90 mins by immunoblot analysis; type: functional, cell-based; conditions: dose 1.0 µg/ml
Procedure, shortened: (§1)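 Raw264.7 cells (shRNA G9a-knockdown line with ≥90% knockdown, or empty-vector control) primed with 100 ng ml⁻¹ LPS for 24 h, then given 1 µg ml⁻¹ cycloheximide for indicated times. c-Myc was detected by anti-c-Myc immunoblot with γ-tubulin loading control. Bands were quantified by densitometry and plotted, and half-life was read from the fitted curve.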

[12] = test system: RAW264.7; assay: Down regulation of c-Myc protein expression in LPS tolerant mouse RAW264.7 cells with G9a overexpression at 1 ug/ml upto 90 mins in presence of LPS by immunoblot analysis; type: functional, cell-based; conditions: dose 1.0 µg/ml
[13] = test system: RAW264.7; assay: Down regulation of c-Myc protein expression in LPS tolerant mouse RAW264.7 cells at 1 ug/ml upto 90 mins in presence of LPS by immunoblot analysis; type: functional, cell-based; conditions: dose 1.0 µg/ml
Procedure, shortened: as §1

## COc1cc2c(NC3CCN(C(C)C)CC3)nc(C3CCCCC3)nc2cc1OCCCN1CCCC1
[1]
  inhibition: Active
[2]
  inhibition: Active
[3]
  inhibition: Active
[4]
  inhibition: Active
[5]
  inhibition: Active
[6]
  inhibition: Active
[7]
  Activity: Toxic

## CC(C)C[C@@H](C=O)NC(=O)[C@H](CC(C)C)NC(=O)[C@H](CC(C)C)NC(=O)OCc1ccccc1 (Cbz-Leu-Leu-Leu-aldehyde)
[8]
  Activity: Active
[9]
  Activity: inactive
[10]
  Activity: Active

## C[C@@H]1C[C@@H]([C@H](O)CC2CC(=O)NC(=O)C2)C(=O)[C@@H](C)C1
[11]
  Activity: Active
[12]
  Activity: inactive
[13]
  Activity: Active
